T cruzi inh – blocks replication of Trypanosoma cruzi; T. cruzi beta-gal in NIH3T3, luminescence, 90 h; inhibition, % (test concentration not listed); 1.4% of 300,000 active;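 active = mean inhibition across valid replicates above about 55%, limit read from the data; inconclusive = mean below that limit but half or more replicates reach it; inactive = mean below it, under half of replicates reach it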;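 also: signal also drops with host cell toxicity which is not excluded here; higher percent means less beta-gal luminescence so fewer parasites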
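Incubation – ≥90 h infection period, 3 h prior cell attachment · System – NIH/3T3 fibroblasts plus reporter T. cruzi · Doses – compound pinned at 50 nL/well, DMSO · Read-out basis – percent inhibition of parasite-derived β-gal signal · Signal – luminescent β-galactosidase signal after 60 min lysis · Also added – 5000 T. cruzi trypomastigotes/well · Medium – Low-serum DMEM with 2% FBS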
HSF1 activator – increases HSF-1 driven luciferase reporter signal; NIH3T3-HGL HSF-1 luciferase reporter, MG132, 8 h; 100% = twice DMSO control signal; 1.7% of 300,000 active; activation, % at 9 µM; AID 504408;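 active = mean replicate activation of at least 50% with a set share of replicates each reaching 50%; inconclusive = only one of those two conditions met; inactive = mean below 50% and too few replicates reaching it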
Hsp70 act – switches on Hsp70 transcription | HeLa Hsp70 promoter luciferase reporter, luminescence; scaled: vehicle 0, proteasome-inhibitor control 100% | activation, % at 10 µM | 0.04% of 200,000 active;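 active = activation above the mean across all tested compounds plus 3 SD, cutoff set per campaign, cut at about 5.5% in these data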
L major viab – inhibitors of Leishmania major promastigote growth; Leishmania major promastigotes, resazurin fluorescence viability; inhibition, % at 10 µM; 9% of 200,000 active; AID 1063; in the data active = inhibition above about 50%;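 also: promastigotes grown with compound for 44 hours at 28 °C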
HSF1 inhib – HSF1 inhibition. 0.77% of 300,000 active. activity change, negative = inhibition, % at 7.5 µM (by protocol). NIH3T3-HGL HSE-luciferase, MG132-induced, luminescence 8 h; stronger effect = lower value. AID 2098;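 active = more than half of replicate wells show activity change below -50%, luminescence cut by over half; inconclusive = some wells, but at most half, below -50%; inactive = no replicate well below -50%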;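 also: luciferase reports HSF-1 transcriptional activity via heat shock element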
Numbers stand for hits; - = inactive; ? = inconclusive; . = no result shown. The full list was thinned out, with hits kept by preference.

SMILES	T cruzi inh	HSF1 activator	Hsp70 act	L major viab	HSF1 inhib
O=C(NCCS(=O)(=O)N1CCN(c2ccccc2F)CC1)c1cccs1	-	-	.	.	-
CCOC(=O)c1ccccc1NC(=O)CN1CCC(n2nnc3cc(C(F)(F)F)ccc32)CC1	-	-	.	.	-
O=C(Cn1c(=O)oc2cc(S(=O)(=O)N3CCCCC3)ccc21)N1CCCCC1	-	-	.	.	-
CCc1cccc(CC)c1NC(=O)COC(=O)c1cccc(S(=O)(=O)N2CCc3ccccc3C2)c1	-	-	-	-	-
Cc1noc(C)c1CN1C(=O)NC2(CCCCCCC2)C1=O	-	-	-	100.0	-
O=C(Nc1ccc(Cl)c(Cl)c1)N1CCSCC1	-	-	-	74	-
C=CCc1ccccc1OCC(O)CN1CCN(C(=O)OCC)CC1 (stereo not given)	-	-	-	68	-
CN1CCN(c2nc(-c3ccc(Cl)s3)cs2)CC1	-	-	-	85	-
Cc1nc(-c2ccncc2)nc(NCCNc2ncccc2C(F)(F)F)c1Cl	76.7	-	.	.	-
O=C1c2ccc3c4c(ccc(c24)C(=O)N1CCCCO)C(=O)N(CCCCO)C3=O	68.4	?	-	100.3	-
O=C(Nc1ccc2nc(-c3cccnc3)[nH]c2c1)c1ccccc1F	-	-	-	-	-63
Cc1ccc(OCC(=O)N/N=C/c2ccco2)cc1	-	-	-	-	-
Cc1cc(NCCN2CCOCC2)n2ncc(-c3ccc(Cl)cc3)c2n1	.	.	-	-	.
CCOCCCNCc1ccc(OCc2ccccc2Cl)cc1	-	-	-	100.0	-
COc1ccc(C(C)NC(=O)Cc2cccs2)cc1 (stereo not given)	-	-	.	.	-
CC(Oc1ccc(Cl)cc1Cl)c1nc(-c2ccc(NC(=O)c3ccco3)cc2)no1 (stereo not given)	-	60.9	-	-	-
O=C(COC(=O)C1C2CC3OC(=O)C1C3C2)Nc1ccccc1 (stereo not given)	-	-	.	.	-
O=C(Nc1cc(Sc2nc3ccccc3s2)cc([N+](=O)[O-])c1)c1cccc(F)c1F	-	-	-	73.2	-
CCn1c2ccccc2c2cc(NC(=O)c3ccc(Br)o3)ccc21	-	-	-	-	-
Cc1cccc2sc(NNC(=O)c3ccc(S(=O)(=O)N4CCCC(C)C4)cc3)nc12 (stereo not given)	-	-	-	96	-
CCOc1ccc(OCCOCCOc2c(Cl)cccc2Cl)cc1	-	-	-	60	-
CCOc1ccc(OCC(O)CNC2CCN(Cc3ccccc3)CC2)cc1 (stereo not given)	57	-	-	-	-
COC(=O)c1ccccc1NC(=O)CN1CCc2ccccc2C1	-	-	.	.	-
COc1ccc(/C(C)=N/Nc2nc(C)c(C(C)=O)s2)cc1	-	-	.	.	-
Cc1c(F)cccc1NC(=O)c1ccc2c(c1)CCN2S(C)(=O)=O	-	-	.	.	-
SMILES	T cruzi inh	HSF1 activator	Hsp70 act	L major viab	HSF1 inhib
O=C(NC12CC3CC(CC(C3)C1)C2)N1CCN(C(=O)C2CCCO2)CC1 (stereo not given)	-	-	-	-	-54
CCOC(=O)C1=C(O)/C(=C/c2ccc(OCC(=O)O)c(OCC)c2)SC1=Nc1ccc(OC)cc1	-	-	-	62	-
COc1ccc(C)cc1S(=O)(=O)N(CC(=O)Nc1cccc([N+](=O)[O-])c1)c1ccc(C)c(C)c1	-	-	-	50.3	-
COc1ccc(/C(O)=C2/C(=O)C(=O)N(c3ccccn3)C2c2ccc(OC)c(OC)c2)cc1 (stereo not given)	-	-	.	.	-
O=C(Nc1nccs1)c1c(O)c2cccc3c2n(c1=O)CCC3	-	-	-	96	-
S=C(Nc1ccc(Nc2ccccc2)cc1)NC1CCCCCC1	54.8	-	-	-	-
CCCCCCCCCCOC(=O)C[N+](C)(C)C/C=C(/C)Cl	-	-	-	100	-
C/C(=N/NC(=O)CN1CCN(Cc2ccccc2Cl)CC1)c1ccco1	-	-	.	.	-
CSCc1cc(N(C)c2ccccc2)nc(-c2ccccc2)n1	-	-	.	.	-
O=C(OCC(=O)c1c[nH]c2ccccc12)c1ccc([N+](=O)[O-])s1	61.4	-	-	100.4	-
CC(C)Oc1ccc(C(=O)Nc2nc3ccccc3[nH]2)cc1	-	-	.	.	-
COc1ccccc1NC(=S)N(Cc1ccco1)Cc1cc2cc(C)cc(C)c2[nH]c1=O	-	-	-	85	-
Nc1[nH]nc2nc3ccccc3cc12	-	-	-	-	-
CCN(CC)CCCNC(=O)c1ccc2c(Cl)c3c(nc2c1)CCCC3	-	-	-	82.7	-
COc1ccc(NC(=O)Nc2ccon2)cc1OC	-	-	.	.	-
Fc1ccc(Nc2nc(-c3ccncc3)nc3ccccc23)cc1F	?	-	-	81.0	-
Cc1cc(N2CCOCC2)nc2ccc(NC(=S)NC(C)C)cc12	-	-	.	.	-
O=[N+]([O-])c1ccc(/C=[N+](\[O-])CCO)o1	59.2	-	.	.	-
O=C(Nc1cccc([N+](=O)[O-])c1)C1CCN(C(=O)Cc2ccccc2)CC1	-	-	.	.	-
O=C(NNc1c2ccccc2nc2ccccc12)c1ccc(O)cc1	-	-	-	71	-
Cc1csc(SCC(=O)NCCc2ccc(Cl)cc2Cl)n1	-	-	-	-	-
Cc1ccc(S(=O)(=O)N(C)C)cc1NC(=O)COC(=O)/C=C/c1ccc2ccccc2n1	-	76.3	.	.	-
COCC(C)n1c(C)cc(C(=O)COC(=O)c2ccc(N3CCCC3=O)cc2)c1C (stereo not given)	-	-	-	69	-
COc1ccccc1CN(Cc1cccnc1)S(=O)(=O)c1ccc(-n2cnnn2)c(OC)c1	-	-	.	.	-
CC(NS(=O)(=O)c1cccc(Cl)c1)C(=O)N(C)C1CCN(C)CC1 (stereo not given)	-	-	-	-	-
CCCCCCOc1ccc(/C(N)=N/O)cc1	-	-	-	86.5	-
CC(C)CC(C(=O)NC1CCCCC1)N(Cc1cccs1)C(=O)c1snc(C(N)=O)c1N (stereo not given)	-	-	-	-	-
COc1ccc(/C=C/c2onc(C)c2S(=O)(=O)N2CCC(C(=O)N3CCC(C)CC3)CC2)cc1	-	-	.	.	-
CCOc1ccc(NC(=O)c2ccc3c(=O)n(-c4ccc(OC)cc4OC)c(=S)[nH]c3c2)cc1	-	-	.	.	-81
C=CCN=C1CCCc2c1[nH]c1ccc(C)cc21	-	-	-	-	-
